Measurements pooled from the literature.
Protocols differ between the studies behind these lines.
Target: Tyrosine-protein kinase Fer (FER, Homo sapiens, UniProt P16591)

CN1CC(Oc2cnc(C#N)cc2-c2ccn3nc(NC(=O)C4CC4)cc3c2)C1
inhibition (enzyme activity, inhibitor; 1 µM): 1%

Cc1cc(NC(=O)c2cccc3cc(-c4cccc5[nH]nc(N)c45)ccc23)ccc1F
activity vs control (enzyme activity, inhibitor; 0.1 µM): 106%

Cc1sc(C(=O)NC2COC2)cc1-n1cc(NC(=O)Nc2c(F)cccc2Cl)cn1
remaining activity (enzyme activity, inhibitor; 10 µM): 90%

CCN(CC)CCNC(=O)c1c(C)[nH]c(/C=C2\C(=O)Nc3ccc(F)cc32)c1C
inhibition (enzyme activity, inhibitor; 0.3 µM): -42%

COc1cc2ncnc(Nc3ccc(F)c(Cl)c3)c2cc1OCCCN1CCOCC1
remaining signal (cell-free assay; 0.5 µM): 94.1%

COc1cc2nccc(Oc3ccc(NC(=O)c4c5n(n(-c6ccc(F)cc6)c4=O)CCCC5)cc3)c2cc1OC
inhibition (enzyme activity, inhibitor; 0.1 µM): -14%

O=C1NC(c2ccccn2)Sc2ccccc21 (centres unmarked)
remaining binding (cell-free assay, competition with immobilised ligand; 1 µM): 84%

C=CC(=O)Nc1cc(Nc2nccc(Nc3cc(Cl)c(F)cc3C(C)(C)O)n2)c(OC)cc1N1CC[C@@H](N(C)C)C1
inhibition (enzyme activity, inhibitor; 1 µM): 8%

Cc1ccc(C(=O)NCc2ccsc2)cc1C#Cc1cn(C(C)C)c2ncnc(N)c12
activity vs control (enzyme activity, inhibitor; 1 µM): 92%

CCN(CC)c1ccc(C2=NNC(=O)CC2C)cc1[N+](=O)[O-] (centres unmarked)
remaining activity (enzyme activity, inhibitor; 10 µM): 119%

CNC(=O)c1cc2c(Oc3ccc(NC(=O)C4(C(=O)Nc5ccc(F)cc5)CC4)cc3)ccnc2cc1OC
inhibition (enzyme activity, inhibitor, radiometric; 1 µM): 74%

CO[C@@H](C)c1c(Nc2ccc([C@H](N(C)C(=O)C3CCS(=O)(=O)CC3)C(F)(F)F)cc2)cnc2cc(Cl)nn12
remaining binding (cell-free assay, competition with immobilised ligand; 1 µM): 88%

COc1cc2c(N3CCN(C(=O)Nc4ccc(OC(C)C)cc4)CC3)ncnc2cc1OCCCN1CCCCC1
remaining signal (cell-free assay; 0.5 µM): 104%

CC(C)(C)c1nc2c(s1)c1nc(N)ncc1c1ccc(NS(=O)(=O)c3c(F)cccc3F)c(F)c12
remaining activity (enzyme activity, inhibitor, radiometric; 1 µM): 111%

c1nc2c(Nc3ccc4c(c3)OCCO4)nc(Nc3ccc4c(c3)OCCO4)nc2[nH]1
activity vs control (enzyme activity, inhibitor; 10 µM): 5.7%

Cc1ccc(Nc2nccc(N(C)c3ccc4c(C)n(C)nc4c3)n2)cc1S(N)(=O)=O
inhibition (enzyme activity, inhibitor; 10 µM): 71%

CN(C)C(=O)Cn1cc(-c2nc(C3(c4ccc(-c5cnc(N)nc5)cc4)CC3)no2)cn1
remaining binding (cell-free assay, competition with immobilised ligand; 1 µM): 79%

CNC(=O)c1cc(Oc2ccc(NC(=O)Nc3ccc(Cl)c(C(F)(F)F)c3)cc2)ccn1
inhibition (enzyme activity, inhibitor; 0.3 µM): -8%

COc1cc2nccc(Oc3ccc(NC(=S)NC(=O)c4ccccc4C)cc3)c2cc1OC
remaining activity (enzyme activity, inhibitor; 0.5 µM): 58.2%

COc1ccc2c(c1)O[C@@H](c1ccc(OC)c(OC)c1)C[C@H]2NC(=O)C1(c2ccc3c(c2)OC(F)(F)O3)CC1
remaining binding (cell-free assay, competition with immobilised ligand; 1 µM): 100%

O=c1c2ccccc2[nH]c(=S)n1CCN1CCC(=C(c2ccc(F)cc2)c2ccc(F)cc2)CC1
remaining activity (enzyme activity, inhibitor; 0.5 µM): 95.2%

CC(C)(O)[C@H]1CC[C@H](Nc2ccc3ncc(-c4cccc(C(F)(F)F)c4)n3n2)CC1
remaining activity (enzyme activity, inhibitor; 1 µM): 77.1%

CCN1CCN(Cc2ccc(NC(=O)c3ccc(C)c(/C=C/c4cnc5[nH]ccc5c4OC)c3)cc2C(F)(F)F)CC1
inhibition (target engagement in cells, inhibitor, chemoproteomics; A-375; 50 nM): -10.4%

Cc1c[nH]c2nccc(Oc3c(F)cc(Nc4cc(Cl)nc(N)n4)cc3F)c12
remaining binding (cell-free assay, competition with immobilised ligand; 0.1 µM): 100%

C[S+]([O-])c1ccc(-c2nc(-c3ccncc3)c(-c3ccc(F)cc3)[nH]2)cc1 (centres unmarked)
remaining signal (cell-free assay; 0.5 µM): 95%

COc1cccc(CNC(=O)c2nc3scc(COCc4ccc(C(=O)O)cc4)c3c(=O)[nH]2)c1
remaining binding (cell-free assay, competition with immobilised ligand; 1 µM): 100%

Cc1ccc(NC(=O)c2ccc(CN3CCN(C)CC3)cc2)cc1Nc1nc(-c2cccnc2)cs1
remaining signal (cell-free assay; 0.5 µM): 97.6%

COc1cc2ncnc(Nc3ccc(Oc4ccccc4)c(C)c3C)c2cc1OC
inhibition (enzyme activity, inhibitor; 1 µM): 18%

CC1=C(C#N)C(c2ccc3c(c2)c(NC(=O)c2ccccc2C)nn3C)C(C#N)=C(C)N1
remaining binding (cell-free assay, competition with immobilised ligand; 1 µM): 88%

Cc1cnc(NC2CCOCC2)nc1-n1cnc(C(=O)NC(CN)c2cc(F)cc(Cl)c2)c1 (centres unmarked)
remaining activity (enzyme activity, inhibitor, radiometric; 1 µM): 104%

O=C(O)[C@@H]1[C@@H](Cn2nnc3ccccc3c2=O)CC[C@H]1C(=O)c1ccc(OCCC2CCOCC2)cc1
remaining binding (cell-free assay, competition with immobilised ligand; 1 µM): 87%

O=c1cc(-c2cccc3c2Sc2ccccc2S3)oc(N2CCOCC2)c1
remaining activity (enzyme activity, inhibitor; 0.5 µM): 103%
